Test results: ChEMBL document CHEMBL4610084, “Antibacterial and ATP Synthesis Modulating Compounds from Salvia tingitana” (2020)

Columns and labels:
[1] = organism: Bos taurus; test: Modulation of ATP synthase in bovine rod outer segments assessed as inhibition of ATP production at 80 ug/ml in presence of Ap5A adenylate kinase inhibitor by luciferin/luciferase chemiluminescent method relative to control
How it was run: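 Bovine rod OS (5 μg) preincubated 5 min at 37 °C in Tris/HCl pH 7.4 with KCl, EGTA, MgCl2, 0.6 mM ouabain, 0.25 mM Ap5A, 5 mM KH2PO4, 20 mM succinate, 0.35 mM NADH and ampicillin. Synthesis started with 0.1 mM ADP and stopped with perchloric acid. ATP read by luciferin/luciferase luminescence. Samples at 80 μg/mL; 30 μM resveratrol as positive control. Triplicates, ANOVA/Bonferroni.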

[2] = system: Staphylococcus saprophyticus; test: Antibacterial activity against Staphylococcus saprophyticus MB41 after 24 hrs by microdilution assay; assay type: functional; details: MB41, 24 h
How it was run: (§1)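 Broth microdilution MIC against clinical or seawater-isolated strains (identified by standard procedures and MALDI-TOF), with compound solutions and testing as in earlier work. MIC reported in μg/mL and μM.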

[3] = system: Enterococcus faecalis; test: Antibacterial activity against Vancomycin resistant Enterococcus faecalis MB19 after 24 hrs by microdilution assay; assay type: functional; details: MB19, 24 h
How it was run: (§2)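 Broth microdilution MIC, run as in an earlier cited report. Strains are clinical isolates identified by standard methods and MALDI-TOF; E. faecalis MB19 and MB51 are Ligurian seawater isolates. Highest concentration tested was 128 μg/mL. MICs are given in μg/mL and μM, with oxacillin and vancomycin as reference antibiotics.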

[4] = system: Staphylococcus lugdunensis; test: Antibacterial activity against Staphylococcus lugdunensis MB96 after 24 hrs by microdilution assay; assay type: functional; details: MB96, 24 h; how it was run: as §1
[5] = system: Staphylococcus epidermidis; test: Antibacterial activity against Methicillin-resistant Staphylococcus epidermidis MB169 after 24 hrs by microdilution assay; assay type: functional; details: MB169, 24 h; how it was run: as §2
[6] = system: Enterococcus faecalis; test: Antibacterial activity against Enterococcus faecalis MB76 after 24 hrs by microdilution assay; assay type: functional; details: MB76, 24 h; how it was run: as §2
[7] = system: Staphylococcus warneri; test: Antibacterial activity against Methicillin-resistant Staphylococcus warneri MB74 after 24 hrs by microdilution assay; assay type: functional; details: MB74, 24 h; how it was run: as §2
[8] = system: Enterococcus faecalis; test: Antibacterial activity against Vancomycin resistant Enterococcus faecalis MB51 after 24 hrs by microdilution assay; assay type: functional; details: MB51, 24 h; how it was run: as §2
[9] = system: Staphylococcus capitis; test: Antibacterial activity against Methicillin-resistant Staphylococcus capitis MB71 after 24 hrs by microdilution assay; assay type: functional; details: MB71, 24 h; how it was run: as §2
[10] = system: Staphylococcus hominis; test: Antibacterial activity against Methicillin-resistant Staphylococcus hominis MB124 after 24 hrs by microdilution assay; assay type: functional; details: MB124, 24 h; how it was run: as §2
[11] = system: Enterococcus faecalis; test: Antibacterial activity against Vancomycin resistant Enterococcus faecalis MB1 after 24 hrs by microdilution assay; assay type: functional; details: MB1, 24 h; how it was run: as §2
[12] = system: Enterococcus faecium; test: Antibacterial activity against Enterococcus faecium MB152 after 24 hrs by microdilution assay; assay type: functional; details: MB152, 24 h; how it was run: as §1
[13] = system: Staphylococcus simulans; test: Antibacterial activity against Staphylococcus simulans MB94 after 24 hrs by microdilution assay; assay type: functional; details: MB94, 24 h; how it was run: as §1
[14] = system: Enterococcus durans; test: Antibacterial activity against Enterococcus durans MB113 after 24 hrs by microdilution assay; assay type: functional; details: MB113, 24 h; how it was run: as §1
[15] = system: Enterococcus gallinarum; test: Antibacterial activity against Vancomycin resistant Enterococcus gallinarum MB111 after 24 hrs by microdilution assay; assay type: functional; details: MB111, 24 h; how it was run: as §2
[16] = system: Enterococcus faecium; test: Antibacterial activity against Enterococcus faecium MB3 after 24 hrs by microdilution assay; assay type: functional; details: MB3, 24 h; how it was run: as §1
[17] = system: Staphylococcus aureus; test: Antibacterial activity against Methicillin-resistant Staphylococcus aureus MB188 after 24 hrs by microdilution assay; assay type: functional; details: MB188, 24 h; how it was run: as §2
[18] = system: Enterococcus faecium; test: Antibacterial activity against Enterococcus faecium MB2 after 24 hrs by microdilution assay; assay type: functional; details: MB2, 24 h; how it was run: as §1
[19] = system: Enterococcus casseliflavus; test: Antibacterial activity against Vancomycin resistant Enterococcus casseliflavus MB159 after 24 hrs by microdilution assay; assay type: functional; details: MB159, 24 h; how it was run: as §2
[20] = system: Staphylococcus epidermidis; test: Antibacterial activity against Methicillin-resistant Staphylococcus epidermidis MB165 after 24 hrs by microdilution assay; assay type: functional; details: MB165, 24 h; how it was run: as §2
[21] = system: Enterococcus faecium; test: Bacteriostatic activity against Enterococcus faecium MB152 assessed as ratio of reduction in bacterial growth by measuring order of magnitude at 4 times MIC by time kill assay; assay type: functional
How it was run: (§3)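 Time-kill curves: viable cell counts of susceptible strains recorded with or without compound at 4 × MIC.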

[22] = system: Enterococcus avium; test: Antibacterial activity against Enterococcus avium MB119 after 24 hrs by microdilution assay; assay type: functional; details: MB119, 24 h; how it was run: as §1
[23] = system: Staphylococcus aureus; test: Antibacterial activity against Methicillin-resistant Staphylococcus aureus MB18 after 24 hrs by microdilution assay; assay type: functional; details: MB18, 24 h; how it was run: as §2
[24] = system: Staphylococcus haemolyticus; test: Antibacterial activity against Methicillin-resistant Staphylococcus haemolyticus MB115 after 24 hrs by microdilution assay; assay type: functional; details: MB115, 24 h; how it was run: as §2
[25] = system: Enterococcus faecalis; test: Bacteriostatic activity against Enterococcus faecalis MB1 assessed as ratio of reduction in bacterial growth at 4 times MIC by time kill assay; assay type: functional; how it was run: as §3
[26] = system: Staphylococcus aureus; test: Bacteriostatic activity against Methicillin-resistant Staphylococcus aureus MB18 assessed as ratio of reduction in bacterial growth at 4 times MIC by time kill assay; assay type: functional
[27] = system: Staphylococcus epidermidis; test: Bacteriostatic activity against Staphylococcus epidermidis MB165 assessed as ratio of reduction in bacterial growth at 4 times MIC by time kill assay; assay type: functional; how it was run: as §3
[28] = system: Enterococcus faecium; test: Modulation of ATP synthase in Enterococcus faecium MB152 assessed as inhibition of ATP production at 5 times MIC after 2 hrs by BacTiter-Glo Assay
How it was run: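 Whole-cell ATP assay. VRE strain grown overnight in Mueller Hinton broth at 37 °C, diluted 1:10^6 in fresh broth and grown 2 h, then adjusted by OD600. Manool added at 5 × MIC. Samples taken at 0 and 2 h and mixed 1:1 with BacTiter-Glo for 5 min at room temperature. Luminescence converted via an ATP standard curve (1–0.001 pmol) to pmol/cfu. Broth serves as negative control. Three experiments in triplicate, Student's t test.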

[29] = organism: Bos taurus; test: Modulation of ATP synthase in bovine rod outer segments assessed as inhibition of ATP hydrolysis at 80 ug/ml in presence of Ap5A adenylate kinase inhibitor by pyruvate kinase/lactate dehydrogenase assay relative to control

Row | Structure (SMILES) | MIC [2] | MIC [3] | MIC [4] | MIC [5] | MIC [6] | MIC [7] | MIC [8] | MIC [9] | MIC [10] | MIC [11] | MIC [12] | MIC [13] | MIC [14] | MIC [15] | MIC [16] | MIC [17] | MIC [18] | MIC [19] | MIC [20] | MIC [22] | other results
1 | COC(=O)[C@]1(C)CCC[C@@]2(C)[C@H]1[C@@H](O)C[C@@](C)(O)[C@@H]2CC/C(C)=C/C[C@H]1OC(=O)C=C1C | > 128 µg/mL | 286 µM | > 128 µg/mL | > 128 µg/mL | 286 µM | 286 µM | 143 µM | 286 µM | 286 µM | 143 µM | 143 µM | > 128 µg/mL | 286 µM | 286 µM | 286 µM | > 128 µg/mL | 286 µM | 143 µM | 286 µM | 143 µM | inhibition [1]: 60%; Ratio [21]: 1 - 2; MIC [23]: 286 µM; MIC [24]: > 128 µg/mL; Ratio [25]: 1 - 2
2 | CC1=CC(=O)O[C@@H]1C/C=C(\C)CC[C@@H]1[C@@]2(C)CCC[C@@]3(C)C(=O)O[C@@H](C[C@@]1(C)O)[C@H]23 | > 128 µg/mL | 308 µM | 308 µM | > 128 µg/mL | 308 µM | 308 µM | 154 µM | 154 µM | > 128 µg/mL | 154 µM | 308 µM | > 128 µg/mL | > 128 µg/mL | 154 µM | 308 µM | > 128 µg/mL | > 128 µg/mL | 308 µM | 308 µM | 154 µM | inhibition [1]: 79%; Ratio [21]: 1 - 2; MIC [23]: 308 µM; MIC [24]: > 128 µg/mL; Ratio [25]: 1 - 2
3 | C=C[C@@](C)(O)CC[C@@H]1[C@@]2(C)CCCC(C)(C)[C@@H]2CC[C@@]1(C)O | 104 µM | 104 µM | 104 µM | 207 µM | 207 µM | 104 µM | 207 µM | 104 µM | 104 µM | 104 µM | 207 µM | 207 µM | 104 µM | 207 µM | 104 µM | 104 µM | 104 µM | 207 µM | 207 µM | 207 µM | inhibition [1]: 70%; Ratio [26]: 1 - 2; Ratio [27]: 1 - 2; Ratio [21]: 1 - 2; MIC [23]: 104 µM; MIC [24]: 207 µM; Ratio [25]: 1 - 2
4 | CC1=CC(=O)O[C@@H]1C/C=C(\C)CC[C@@H]1[C@@]2(C)CCC[C@@](C)(CO)[C@@H]2[C@@H](O)C[C@@]1(C)O | > 128 µg/mL | > 128 µg/mL | > 128 µg/mL | > 128 µg/mL | > 128 µg/mL | > 128 µg/mL | > 128 µg/mL | > 128 µg/mL | > 128 µg/mL | > 128 µg/mL | > 128 µg/mL | > 128 µg/mL | > 128 µg/mL | > 128 µg/mL | > 128 µg/mL | > 128 µg/mL | > 128 µg/mL | > 128 µg/mL | > 128 µg/mL | > 128 µg/mL | MIC [23]: > 128 µg/mL; MIC [24]: > 128 µg/mL
5 | C=C[C@@](C)(O)CC[C@H]1C(=C)CC[C@H]2C(C)(C)CCC[C@]12C [MANOOL] | > 128 µg/mL | 110 µM | > 128 µg/mL | > 128 µg/mL | 110 µM | > 128 µg/mL | 55 µM | > 128 µg/mL | > 128 µg/mL | 55 µM | 28 µM | > 128 µg/mL | 55 µM | 14 µM | 28 µM | > 128 µg/mL | 14 µM | 55 µM | > 128 µg/mL | 28 µM | inhibition [1]: 60%; inhibition [28]: 30%; inhibition [29]: 92%; Ratio [21]: 1 - 2; MIC [23]: > 128 µg/mL; MIC [24]: > 128 µg/mL; Ratio [25]: 1 - 2
6 | COC(=O)[C@]1(C)CCC[C@@]2(C)[C@H]1CC[C@@](C)(O)[C@@H]2CC/C(C)=C/C[C@H]1OC(=O)C=C1C | 296 µM | 148 µM | 296 µM | > 128 µg/mL | 148 µM | 148 µM | 296 µM | 148 µM | 296 µM | 74.1 µM | 296 µM | > 128 µg/mL | 296 µM | 148 µM | 148 µM | 296 µM | 296 µM | 296 µM | 296 µM | 296 µM | MIC [23]: > 128 µg/mL; MIC [24]: 296 µM
7 | CC1=CC(=O)O[C@@H]1[C@@H](O)/C=C(\C)CC[C@@H]1[C@@]2(C)CCC[C@@]3(C)C(=O)O[C@@H](C[C@@]1(C)O)[C@H]23 | > 128 µg/mL | 296 µM | > 128 µg/mL | > 128 µg/mL | 296 µM | 296 µM | 296 µM | 296 µM | > 128 µg/mL | 148 µM | 148 µM | > 128 µg/mL | 286 µM | 148 µM | 296 µM | > 128 µg/mL | 296 µM | 296 µM | 296 µM | 148 µM | MIC [23]: 296 µM; MIC [24]: 296 µM
8 | COC(=O)[C@]1(C)CCC[C@]2(C)[C@H]3CCC(C)(/C=C/c4occc4C)O[C@]3(C)CC[C@H]21 (some centres not stated) | 309 µM | 309 µM | > 128 µg/mL | 155 µM | 309 µM | 309 µM | 309 µM | 155 µM | 309 µM | > 128 µg/mL | > 128 µg/mL | > 128 µg/mL | > 128 µg/mL | 309 µM | 309 µM | > 128 µg/mL | 309 µM | 309 µM | 309 µM | > 128 µg/mL | MIC [23]: 309 µM; MIC [24]: > 128 µg/mL
